From ChEMBL document CHEMBL1156993, “Benzyl prolinate derivatives as novel selective KCC2 blockers” (Bioorg Med Chem Lett, 2010)
Values after ≈ are worked out from the molar mass of the structure shown. Blank lines part the entries; values can stand above or below the molecule they belong to. Active and inactive are the calls of the source. The rule behind the calls is not given here.

Tests used:
[1] = Aqueous solubility in PBS buffer at pH 7.4; format: physicochemical
[2] = Antagonist activity to dog NKCC1 transporter expressed in MDCK cells assessed as inhibition of Cl- free medium-stimulated Rb+ influx at 100 uM after 45 mins by atomic absorption spectroscopy; format: functional, Canis lupus familiaris; settings: for inhibition at 100 µM: Canis lupus familiaris, MDCK, 0.75 h
How it was run: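 MDCK cells express endogenous canine NKCC1. NKCC1 is activated by incubating the cells for 2 h in Cl−-free medium. Rb+ influx is then stimulated for 45 min by adding 20 mM RbCl to the extracellular solution. Intracellular Rb+ is quantified by atomic absorption spectroscopy, and results are given as percent inhibition.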

[3] = Intrinsic clearance in rat microsomes assessed per mg of protein; format: ADME, Microsome
[4] = Intrinsic clearance in rat hepatocytes assessed per 10^6 cells
[5] = biological target: T1, Solute carrier family 12 member 5 (Rattus norvegicus, UniProt Q63633); test: Antagonist activity of rat KCC2 transporter expressed in human SK-Hep cells assessed as inhibition of N-ethylmaleimide-mediated Rb+ influx after 10 mins by atomic absorption spectroscopy; format: functional, cell-based
T1 sequence (Q63633 whole entry): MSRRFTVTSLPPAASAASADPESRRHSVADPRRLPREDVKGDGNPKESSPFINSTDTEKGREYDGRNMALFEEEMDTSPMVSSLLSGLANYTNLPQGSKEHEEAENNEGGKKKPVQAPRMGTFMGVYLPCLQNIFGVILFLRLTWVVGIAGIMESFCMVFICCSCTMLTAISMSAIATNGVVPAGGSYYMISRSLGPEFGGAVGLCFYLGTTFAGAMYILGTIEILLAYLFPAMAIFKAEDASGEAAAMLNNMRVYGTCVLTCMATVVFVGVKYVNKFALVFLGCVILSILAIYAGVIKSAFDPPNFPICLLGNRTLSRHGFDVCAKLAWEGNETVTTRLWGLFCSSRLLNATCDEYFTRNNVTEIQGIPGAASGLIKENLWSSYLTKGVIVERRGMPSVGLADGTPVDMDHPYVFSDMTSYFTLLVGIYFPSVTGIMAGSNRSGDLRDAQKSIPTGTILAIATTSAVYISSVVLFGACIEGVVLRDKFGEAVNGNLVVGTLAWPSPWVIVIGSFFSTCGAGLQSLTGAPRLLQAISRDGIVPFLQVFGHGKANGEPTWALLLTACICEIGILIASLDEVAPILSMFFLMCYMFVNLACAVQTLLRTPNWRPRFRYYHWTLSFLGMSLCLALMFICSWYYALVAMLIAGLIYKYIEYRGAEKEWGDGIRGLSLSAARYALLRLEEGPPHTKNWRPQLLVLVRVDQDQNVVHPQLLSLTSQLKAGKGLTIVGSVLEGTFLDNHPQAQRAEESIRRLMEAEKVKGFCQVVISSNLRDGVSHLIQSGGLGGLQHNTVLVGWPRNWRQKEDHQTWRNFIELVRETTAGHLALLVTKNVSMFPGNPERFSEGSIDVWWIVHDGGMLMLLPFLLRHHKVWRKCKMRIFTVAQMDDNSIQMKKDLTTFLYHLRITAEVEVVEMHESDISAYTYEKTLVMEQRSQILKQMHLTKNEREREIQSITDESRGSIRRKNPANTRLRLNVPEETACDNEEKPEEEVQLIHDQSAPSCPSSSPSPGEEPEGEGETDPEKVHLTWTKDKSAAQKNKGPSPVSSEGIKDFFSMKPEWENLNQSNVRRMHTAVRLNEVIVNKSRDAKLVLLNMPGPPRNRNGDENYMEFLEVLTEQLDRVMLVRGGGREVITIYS
How it was run: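 Rat KCC2 stably expressed in a selected clone. The co-transporter is activated with N-ethylmaleimide in the presence of the test compound, and Rb+ influx is started by adding 5 mM RbCl to the extracellular medium. Influx is stopped after 10 min by repeated washes. Intracellular Rb+ is measured by atomic absorption spectroscopy, and IC50 is reported.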

Mus musculus [6] = test: Anticonvulsant activity in audiogenic mouse epilepsy model assessed as inhibition of sound-induced wild running phase of seizure up to 75 mg/kg, ip pretreated 5 mins before acoustic stimulation; format: functional, organism-based; design: dose 75 mg/kg
How it was run: (§1)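 Mice are pre-selected as responders in a first acoustic challenge (85 dB, 30 s). Wild running, clonic and tonic phases are scored. The next day, compound is given ip 5 min before the same stimulus. The proportion of mice protected against each of the three phases is calculated per group, with N = 10 per dose.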

Mus musculus [7] = test: Anticonvulsant activity in audiogenic mouse epilepsy model assessed as inhibition of sound-induced tonic convulsion phase of seizure up to 75 mg/kg, ip pretreated 5 mins before acoustic stimulation; format: functional, organism-based; design: dose 75 mg/kg; how it was run: as §1
Mus musculus [8] = test: Anticonvulsant activity in audiogenic mouse epilepsy model assessed as inhibition of sound-induced clonic phase of seizure up to 75 mg/kg, ip pretreated 5 mins before acoustic stimulation; format: functional, organism-based; design: dose 75 mg/kg; how it was run: as §1
[9] = Cmax in Wistar rat at 6 mg/kg, po; format: ADME, organism-based; design: dose 6 mg/kg, route oral; settings: in vivo
How it was run: (§2)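 Male Wistar rats are dosed at 1 mg/kg iv for half-life and clearance, and at 6 mg/kg po for AUC, Cmax and oral bioavailability.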

[10] = AUC in Wistar rat at 6 mg/kg, po; format: ADME, organism-based; design: dose 6 mg/kg, route oral; settings: plasma; how it was run: as §2
[11] = Oral bioavailability in Wistar rat at 6 mg/kg; format: ADME, organism-based; settings: in vivo; how it was run: as §2
[12] = Half life in Wistar rat at 1 mg/kg, iv; format: ADME, organism-based; design: dose 1 mg/kg, route intravenous; settings: in vivo; how it was run: as §2
[13] = Clearance in Wistar rat at 1 mg/kg, iv; format: ADME, organism-based; design: dose 1 mg/kg, route intravenous; settings: in vivo; how it was run: as §2

SMILES: CC(=O)N1CCCC1(Cc1ccc(S(C)(=O)=O)cc1)C(=O)OCc1ccccc1 (stereo in doubt; 13)
Activity (Mus musculus [6]): inactive | Activity (Mus musculus [7]): inactive | Activity (Mus musculus [8]): inactive

SMILES: CC(=O)N1CCCC1(Cc1ccccc1)C(=O)OCc1ccccc1Cl (stereo not given)
IC50 [5]: 6 µM

SMILES: CC(=O)N1CCCC1(Cc1cccc(C#N)c1)C(=O)OCc1ccccc1 (stereo not given)
IC50 [5]: 0.32 µM

SMILES: CC(=O)N1CCCC1(Cc1ccccc1)C(=O)O (stereo not given)
IC50 [5]: > 100 µM

SMILES: CCN1CCCC1(Cc1ccccc1)C(=O)OCc1ccccc1 (stereo not given)
IC50 [5]: > 100 µM

SMILES: CC(=O)N1CCCC1(Cc1ccccc1)C(=O)OCc1cccc(Cl)c1 (stereo not given)
IC50 [5]: 2.5 µM

SMILES: CC(=O)N1CCCC1(CCc1ccccc1)C(=O)OCc1ccccc1 (stereo not given)
IC50 [5]: 8 µM

SMILES: CC(=O)N1CCCC1(Cc1ccccc1)C(=O)OC(C)c1ccccc1 (stereo not given)
IC50 [5]: 4 µM

SMILES: CC(=O)N1CCCC1(Cc1cccc(S(C)(=O)=O)c1)C(=O)OCc1ccccc1 (stereo not given)
inhibition at 100 µM [2]: 25% | microsomal CLint [3]: 107 µL/min/mg | hepatocyte CLint [4]: 24 µL/min/1e6 cells | IC50 [5]: 0.25 µM

SMILES: CCNC(=O)N1CCCC1(Cc1ccccc1)C(=O)OCc1ccccc1 (stereo not given)
IC50 [5]: 2 µM

SMILES: CC(=O)N1CCCC1(Cc1ccccc1)C(=O)OCCc1ccccc1 (stereo not given)
IC50 [5]: 10 µM

SMILES: CC(=O)N1CCCC1(Cc1ccccc1)C(=O)OCc1ccccc1 (racemic)
Cmax [9]: 11.9 ng/mL | solubility [1]: 2 µg/mL (≈ 5.93 µM) | inhibition (INH) [2]: 44% | AUC [10]: 8.6 ng·h/mL | microsomal CLint [3]: 385 µL/min/mg | hepatocyte CLint [4]: 28 µL/min/1e6 cells | bioavailability [11]: 0.5% | half-life [12]: 2.4 h | clearance [13]: 61 mL/min/kg | IC50 [5]: 0.79 µM

SMILES: O=C(c1ccccc1)N1CCCC1(Cc1ccccc1)C(=O)OCc1ccccc1 (stereo not given)
IC50 [5]: 4 µM

SMILES: CC(=O)N1CCCC1(Cc1ccc(F)cc1C(F)(F)F)C(=O)OCc1ccccc1 (stereo not given)
IC50 [5]: 4 µM

Now from value to molecule, other results behind:

solubility [1]: 10 µg/mL (≈ 27.2 µM) | microsomal CLint [3]: 333 µL/min/mg | hepatocyte CLint [4]: 23 µL/min/1e6 cells | IC50 [5]: 0.4 µM
SMILES: COc1ccc(CC2(C(=O)OCc3ccccc3)CCCN2C(C)=O)cc1 (stereo not given)
inhibition at 100 µM [2]: 59%

IC50 [5]: 0.79 µM
SMILES: CC(=O)N1CCCC1(Cc1ccccc1)C(=O)OCc1ccc(C)cc1 (stereo not given)

IC50 [5]: 40 µM
SMILES: CC(=O)N1CCCC1(Cc1ccc(S(C)(=O)=O)cc1)C(=O)OCc1ccccc1 (single isomer, unassigned; (-))

IC50 [5]: 0.32 µM
SMILES: CC(=O)N1CCCC1(Cc1ccc(Cl)cc1)C(=O)OCc1ccccc1 (stereo not given)

IC50 [5]: 0.2 µM
SMILES: CC(=O)N1CCCC1(Cc1ccc(F)cc1)C(=O)OCc1ccccc1 (stereo not given)

solubility [1]: 2 µg/mL (≈ 4.93 µM) | microsomal CLint [3]: 128 µL/min/mg | hepatocyte CLint [4]: 20 µL/min/1e6 cells | IC50 [5]: 0.63 µM
SMILES: CC(=O)N1CCCC1(Cc1ccc(C(F)(F)F)cc1)C(=O)OCc1ccccc1 (stereo not given)
inhibition at 100 µM [2]: 53%

IC50 [5]: 1.3 µM
SMILES: CC(=O)N1CCCC1(Cc1ccccc1)C(=O)OCc1ccc(Cl)cc1 (stereo not given)

IC50 [5]: 5 µM
SMILES: CC(=O)N1CCCC1(Cc1ccccc1)C(=O)OCc1ccc(C(F)(F)F)cc1 (stereo not given)

IC50 [5]: > 100 µM
SMILES: CC(=O)N1CCCC1(Cc1ccccc1)C(=O)OCc1ccc(S(C)(=O)=O)cc1 (stereo not given)

solubility [1]: 20 µg/mL (≈ 55.2 µM) | microsomal CLint [3]: 123 µL/min/mg | hepatocyte CLint [4]: 31 µL/min/1e6 cells | IC50 [5]: 0.16 µM
SMILES: CC(=O)N1CCCC1(Cc1ccc(C#N)cc1)C(=O)OCc1ccccc1 (stereo not given)
inhibition at 100 µM [2]: 31%
